{"data": "Measurements pooled from the literature", "target": "Tyrosine-protein kinase Srms (SRMS, Homo sapiens, UniProt Q9H3Y6)", "note": "Compare with care: the assays were run in different laboratories."}
{"SMILES": "CN1CC(Oc2cnc(C#N)cc2-c2ccn3nc(NC(=O)C4CC4)cc3c2)C1", "observed": "enzyme activity", "action": "inhibitor", "tested at": "1 µM", "measurement": "inhibition", "value": "4%"}
{"SMILES": "C[C@H](c1ccc(F)cc1)N(Cc1cccc(C(=O)O)c1)C(=O)c1cnc2ccccc2c1", "observed": "cell-free assay", "method": "competition with immobilised ligand", "tested at": "1 µM", "measurement": "remaining binding", "value": "100%"}
{"SMILES": "Cc1ccc(C(=O)Nc2ccc(CN3CCN(C)CC3)c(C(F)(F)F)c2)cc1C#Cc1cnc2cccnn12", "observed": "enzyme activity", "action": "inhibitor", "tested at": "23.5 nM", "measurement": "remaining activity", "value": "40%"}
{"SMILES": "CC/C(=N\\NC(=O)NCc1cccc(O)c1)c1ccc(O)c(C)c1O", "observed": "enzyme activity", "action": "inhibitor", "tested at": "0.1 µM", "measurement": "inhibition", "value": "1.1%"}
{"SMILES": "N#CCCc1ccc2c(c1)-c1[nH]c3ccc([N+](=O)[O-])cc3c1CC(=O)N2", "observed": "cell-free assay", "tested at": "0.5 µM", "measurement": "remaining signal", "value": "78.6%"}
{"SMILES": "O=C(Nc1ccc(Oc2ccc(F)cc2)cc1)N1CCc2ncccc2[C@H]1c1ccc(F)cc1", "observed": "cell-free assay", "method": "competition with immobilised ligand", "tested at": "1 µM", "measurement": "remaining binding", "value": "94%"}
{"SMILES": "Nc1ncnc2occ(-c3ccc(NC(=O)Nc4cc(C(F)(F)F)ccc4F)cc3)c12", "observed": "cell-free assay", "action": "inhibitor", "tested at": "20 µM", "measurement": "remaining signal", "value": "0.8%"}
{"SMILES": "CC(C)(C)c1nc(-c2cccc(NS(=O)(=O)c3c(F)cccc3F)c2F)c(-c2ccnc(N)n2)s1", "observed": "enzyme activity", "action": "inhibitor", "method": "radiometric", "tested at": "1 µM", "measurement": "remaining activity", "value": "10%"}
{"SMILES": "COc1cc2ncnc(Nc3ccc(Oc4ccccc4)c(C)c3C)c2cc1OC", "observed": "enzyme activity", "action": "inhibitor", "tested at": "1 µM", "measurement": "inhibition", "value": "24%"}
{"SMILES": "FC(F)(F)c1ccc2c(c1)nc(-c1cccnc1)n2C1CC1", "observed": "cell-free assay", "method": "competition with immobilised ligand", "tested at": "1 µM", "measurement": "remaining binding", "value": "95%"}
{"SMILES": "O=C(Nc1cnn(-c2csc(C(=O)NC3COC3)c2)c1)Nc1ccccc1Cl", "observed": "enzyme activity", "action": "inhibitor", "tested at": "5 µM", "measurement": "remaining activity", "value": "99.8%"}
{"SMILES": "C[S+]([O-])c1ccc(-c2nc(-c3ccncc3)c(-c3ccc(F)cc3)[nH]2)cc1 (stereo not drawn)", "observed": "cell-free assay", "tested at": "0.5 µM", "measurement": "remaining signal", "value": "102%"}
